Data taken from ChEMBL document CHEMBL1149254, “The discovery of orally active triaminotriazine aniline amides as inhibitors of p38 MAP kinase” (J Med Chem, 2004).

How the values were obtained:
[1] = test system: THP-1; assay: Inhibition of LPS-induced TNFalpha production in human THP1 cells by ELISA; assay type: functional, cell-based
Procedure, shortened: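 THP-1 cells grown in RPMI 1640 with 10% FBS, 40000 cells/well. Compound or vehicle was added (1% DMSO final), then LPS at 1 μg/mL final. Cells were incubated overnight at 37 °C, 5% CO2. TNF in the supernatant was measured by sandwich ELISA: anti-human TNF capture, biotinylated polyclonal detection, streptavidin-peroxidase read-out.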

[2] = biological target: Mitogen-activated protein kinase 14 (Homo sapiens, UniProt Q16539); assay: Inhibition of human p38-alpha expressed in Escherichia coli
Chain of Mitogen-activated protein kinase 14 (Q16539 whole entry): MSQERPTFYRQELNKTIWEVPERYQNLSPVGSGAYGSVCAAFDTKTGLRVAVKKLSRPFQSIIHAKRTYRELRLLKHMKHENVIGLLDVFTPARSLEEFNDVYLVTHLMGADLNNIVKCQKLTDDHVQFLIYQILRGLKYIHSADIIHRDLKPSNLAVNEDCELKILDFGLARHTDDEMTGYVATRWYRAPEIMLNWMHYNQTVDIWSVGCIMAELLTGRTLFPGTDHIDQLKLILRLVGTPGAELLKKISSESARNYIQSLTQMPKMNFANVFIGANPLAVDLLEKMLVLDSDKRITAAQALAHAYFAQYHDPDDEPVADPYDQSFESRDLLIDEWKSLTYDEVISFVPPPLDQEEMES

Row | IC50 [1] [µM] | IC50 [2] [µM] | SMILES
1 | 1.7 | 1.36 | Cc1ccc(C(N)=O)cc1Nc1nc(NC[C@@H]2CC[C@H]3C[C@@H]2C3(C)C)nc(N2CCCNCC2)n1
2 | 1.1 | 0.053 | Cc1ccc(C(N)=O)cc1Nc1nc(NC[C@@H]2CC[C@H]3C[C@@H]2C3(C)C)nc(N[C@H]2CCNC2)n1
3 | 0.15 | 0.016 | Cc1ccc(C(=O)NO)cc1Nc1nc(N[C@H]2CCNC2)nc(N(C)CC(C)(C)C)n1
4 | > 5 | 0.227 | Cc1ccc(C(N)=O)cc1Nc1nc(NCCc2ccc(F)cc2)nc(N[C@H]2CCNC2)n1
5 | 0.131 | 0.052 | CONC(=O)c1ccc(C)c(Nc2nc(N(C)CC(C)(C)C)nc(N3CCCNCC3)n2)c1
6 | 0.13 | 0.1 | Cc1ccc(C(=O)NC2CCCC2)cc1Nc1nc(N[C@H]2CCNC2)nc(N(C)CC(C)(C)C)n1
7 | 0.15 | 0.051 | Cc1ccc(C(=O)NC(C)C)cc1Nc1nc(N[C@H]2CCNC2)nc(N(C)CC(C)(C)C)n1
8 | 0.12 | 0.018 | CONC(=O)c1ccc(C)c(Nc2nc(N(C)CC(C)(C)C)nc(N3CCNCC3)n2)c1
9 |  | > 1 | Cc1ccc(C(=O)O)cc1Nc1nc(N(C)CC(C)(C)C)nc(N2CCCN(C)CC2)n1
10 | 0.085 | 0.064 | Cc1ccc(C(=O)NCc2ccccc2)cc1Nc1nc(N[C@H]2CCNC2)nc(N(C)CC(C)(C)C)n1
11 | 2.6 | 0.084 | Cc1ccc(C(N)=O)cc1Nc1nc(N[C@H]2CCNC2)nc(N(C)CC(C)c2ccccc2)n1 (stereo partly drawn)
12 | 1.3 | 0.25 | Cc1ccc(C(N)=O)cc1Nc1nc(N[C@H]2CCNC2)nc(N(C)CC2CCCCC2)n1
